Laboratory results reported in publication PMC5041297 (Clinical cancer research : an official journal of the …, 2016).
Read-outs that look alike come from different tables or passages of the source.

How the values were obtained:
purified kinases = settings: cited from earlier work; for inhibition of certain kinases: high concentrations, cell-free conditions
PARP = settings: cited from earlier work
[1] = system: MPN erythroid and myeloid progenitors; test: Colony forming assay, mononuclear cells from MPN patients; type: cell-based, human; settings: for IC50: Homo sapiens
Outline: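 Peripheral-blood mononuclear cells from patients, Ficoll-Hypaque purified, washed into RPMI 1640 and mixed with methylcellulose medium containing PARP inhibitor (0, 0.5, 1, 2.5, 5, 10, 20 μM or 0, 0.25, 0.5, 1, 2, 5 μM; DMSO 0.1%). 1–5 × 10^5 cells per plate, 2–4 replicate plates, 37 °C, 5% CO2. Colonies (>40 cells) scored at 10–14 days (some CMMoL at 5–7 days). IC50 is 50% of diluent-control colonies, from linear regression after exponential transformation.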

## O=C(c1cc(Cc2n[nH]c(=O)c3ccccc23)ccc1F)N1CCN(C(=O)C2CC2)CC1 [Olaparib]
Purified kinases
  off-target kinase inhibitory activity: lacks this off-target kinase inhibitory activity
PARP
  more potent in vitro (olaparib relative to veliparib): roughly 10 fold

## CN(C)CC(=O)Nc1ccc2[nH]c(=O)c3ccccc3c2c1 [PJ-34]
Purified kinases
  inhibition of certain kinases: might also inhibit certain kinases

## C[C@]1(c2nc3c(C(N)=O)cccc3[nH]2)CCCN1 [Veliparib]
Purified kinases
  inhibition of certain kinases: might also inhibit certain kinases
[1]; read-out: IC50 values averaging, CML samples
  IC50: 3000 nM
[1]; read-out: IC50 values averaging, CMMoL samples
  IC50: 3000 nM
[1]; read-out: mean IC50, JAK2V617F mutated samples
  IC50: 5700 nM
[1]; read-out: veliparib IC50s, 5 of 16 individual JAK2 mutated samples
  IC50: < 2000 nM
[1]; average, MPN samples vs normal controls, P<0.0001
  IC50 lower in MPN samples than in normal controls: 4 fold
[1]; on average, p = 0.028
  IC50 lower in MPN samples with impaired RAD51 foci formation compared to those without: 3 fold
